Data from ChEMBL document CHEMBL1129350, “Hypoxia-selective antitumor agents. 13. Effects of acridine substitution on the hypoxia-selective cytotoxicity and metabolic reduction of the bis-bioreductive agent nitracrine N-oxide” (J Med Chem, 1996).

Tests used:
[1] = Spheroid resistance factor which is defined as the ratio C10 (intact)/ C10 (dissociated) EMT6 cells; assay type: functional
Method in brief: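 EMT6/Ak spheroids were grown in αMEM with 10% FBS in spinner flasks to about 1000–1400 μm diameter. For dissociated cells, spheroids were treated with pronase 0.5 mg/mL and DNAase I 1 mg/mL for 30 min at 37 °C, washed, then exposed to drug for 1 h. Intact spheroids were exposed at 1 spheroid/mL in stirred vials for 1 h before dissociation and plating. Both exposures used about 2 × 10⁵ cells/mL, 5% CO₂/20% O₂, 37 °C. C10 was interpolated from at least four concentrations per survival curve. SRF is C10(intact)/C10(dissociated). Results are mean ± SEM of independent experiments.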

Mus musculus = test: Maximum tolerated ip dose for male C3H/HeN mice.; assay type: functional
Method in brief: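 Compounds formulated in water, injected ip at 0.01 mL/g into male C3H/HeN mice (20–25 g); groups of six mice, dose increments of 1.33-fold, observed 28 days. MTD taken as highest dose causing no deaths or unacceptable morbidity.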

[2] = Inhibitory activity against aerobic growth of UV4cells, Hypersensitivity factor is the ratio of IC50(AA8) to IC50(UV4).; assay type: functional
Method in brief: (§1)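 Growth inhibition: 200 log-phase AA8 or 300 UV4 cells were seeded per well. One day later they were exposed to drug for 18 h under aerobic conditions (5% CO₂) in αMEM with 5% fetal calf serum. Cell mass was measured as protein by methylene blue staining 72–78 h after drug removal. IC50 is the concentration reducing cell mass to 50% of the mean of eight controls on the same plate. HF is IC50(AA8)/IC50(UV4).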

[3] = Air/N2 ratio = C10(air)/C10(nitrogen)
Method in brief: (§2)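 Plateau-phase AA8 cells at 10⁶/mL in magnetically stirred 10 mL suspensions in αMEM with 5% fetal calf serum, continuously gassed with 5% CO₂ in air or N₂. Cells and drug solutions were pre-equilibrated under the gas phase for 60 min before mixing, then exposed for 1 h. Clonogenic survival was read as plating efficiency. C10 is the concentration lowering plating efficiency to 10% of concurrent untreated controls. The air/N₂ ratio is C10(air)/C10(N₂).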

EMT6 (Mus musculus) = test: Concentration resulting in 10% survival in dissociated EMT6 spheroid cell suspension
CHO-AA8 [4] = test: Concentration needed to reduce cell survival to 10% of control values, using 1 hour exposure of plateau phase AA8 cells at 10e6 cells/ml; assay type: functional, Cricetulus griseus; method in brief: as §2
CHO-AA8 [5] = test: Inhibitory activity against aerobic growth of AA8 cells.; assay type: functional, cell-based; details: Cricetulus griseus; method in brief: as §1

Row | SMILES | Ratio [1] | MTD (Mus musculus) [µM/kg] | Ratio [2] | Ratio [3] | C10 (EMT6 (Mus musculus)) [µM] | C10 (CHO-AA8 [4]) [µM] | IC50 (CHO-AA8 [5]) [µM]
1 | COc1ccc([N+](=O)[O-])c2c(NCCCN(C)C)c3ccccc3nc12 | 7.7 | 15 | 14 | 11 | 1.7 | 16 | 0.47
2 | COc1ccc2nc3ccccc3c(NCCC[N+](C)(C)[O-])c2c1[N+](=O)[O-] | – | 300 | – | – | – | >300 | 84
3 | COc1ccc2nc3ccccc3c(NCCCN(C)C)c2c1[N+](=O)[O-] | – | – | 4.6 | – | – | >60 | 2.9
4 | CN(C)CCCNc1c2ccccc2nc2cccc([N+](=O)[O-])c12 [NITRACRINE] | 10.7 | 0.3 | 15 | 5.1 | 0.11 | 0.4 | –
5 | COc1cccc2c(NCCC[N+](C)(C)[O-])c3c([N+](=O)[O-])ccc(OC)c3nc12 | – | 450 | 14 | 2770 | – | 59000 | 150
6 | COc1cc(OC)c2nc3ccccc3c(NCCCN(C)C)c2c1[N+](=O)[O-] | – | 300 | 1.3 | 2.3 | – | 500 | 47
7 | Cc1ccc([N+](=O)[O-])c2c(NCCC[N+](C)(C)[O-])c3ccccc3nc12 | – | 15 | 29 | 150 | – | 47 | 5.4
8 | COc1ccc([N+](=O)[O-])c2c(NCCC[N+](C)(C)[O-])c3ccccc3nc12 | 1.9 | 100 | 43 | 1250 | 300 | 15700 | 130
9 | C[N+](C)([O-])CCCNc1c2ccccc2nc2cccc([N+](=O)[O-])c12 | 7 | 15 | 15 | 820 | 1.9 | 61 | 2.7
10 | Cc1cccc2c(NCCCN(C)C)c3c([N+](=O)[O-])ccc(C)c3nc12 | – | 20 | 22 | 11 | – | 9.6 | 0.19
11 | COc1cc(OC)c2nc3ccccc3c(NCCC[N+](C)(C)[O-])c2c1[N+](=O)[O-] | – | 800 | 0.9 | 1.2 | – | 20000 | 1960
12 | COc1cccc2c(NCCCN(C)C)c3c([N+](=O)[O-])ccc(OC)c3nc12 | – | 100 | 11 | 14 | – | 47 | 0.51
13 | Cc1cccc2c(NCCC[N+](C)(C)[O-])c3c([N+](=O)[O-])ccc(C)c3nc12 | – | 15 | 32 | 54 | – | 60 | 6.8
14 | Cc1ccc([N+](=O)[O-])c2c(NCCCN(C)C)c3ccccc3nc12 | – | 0.2 | 13 | 6.9 | – | 1.5 | 0.053
